Experiments:
Mus musculus [1] = assay: Proliferation induced by the mitogen alone-Concanavalin A (control blastogenesis), in mice cells dosed at 5 ug/mL; type: functional; design: unit not given here
Method in brief: (§1)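 Splenocytes from female DBA/2 mice, 6–9 weeks old; red cells lysed with cold 0.17 M NH₄Cl. Cells plated at 5 × 10⁶ cells/mL in RPMI 1640 with 5% FCS, with compound (5–80 μg/mL range) and Con A, PWM or PHA at a batch-optimized concentration. Cultured 72 h at 37 °C, 5% CO₂, with [³H]thymidine for the final 24 h, read by scintillation. Triplicate wells; mean ± SD of three cultures.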

Mus musculus [2] = assay: Percent of restoration in nude mice (in vivo); type: functional
Method in brief: (§2)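 Female nu/nu mice, 6–9 weeks old, dosed by gastric tube in 0.2 mL 2% arabic gum with 0.1% Tween-80; controls received vehicle only. Spleens taken 24 h later and splenocytes prepared. Thy1⁺ cells counted by direct FITC anti-Thy1 staining under epifluorescence. Five animals per group, mean ± SD.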

Mus musculus [3] = organism: Mus musculus; assay: Maximal proliferation induced in the presence of the mitogen-PWM ( stimulated blastogenesis) in Mice cells at a dose of 10 ug/mL; type: functional; design: unit not given here; method in brief: as §1
Mus musculus [4] = assay: […] induction of Thyl+ antigen expression on murine bone marrow cells at the concentration of 3.2 uM(Fraction B).(Control group); type: functional
Method in brief: (§3)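 Bone marrow from female C57 BL/6 mice, 5–8 weeks old, separated on a discontinuous BSA gradient. Fraction A (lowest density) and fraction B (next lowest) resuspended at 10⁶ cells/mL in HBSS with 5% BSA. Cells incubated 24 h with one compound concentration, then stained directly with FITC anti-Thy1 and counted by epifluorescence microscopy. % Thy1⁺ cells recorded for treated and control cultures.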

Mus musculus [5] = organism: Mus musculus; assay: Maximal proliferation induced in the presence of the mitogen-PHA ( stimulated blastogenesis) in Mice cells at a dose of 10 ug/mL
Mus musculus [6] = assay: Percent of restoration of T- cell markers in nude mice (in vivo); type: functional; method in brief: as §2
Mus musculus [7] = organism: Mus musculus; assay: Proliferation induced by the mitogen alone-PHA (control blastogenesis), in Mice cells at a dose of 5 ug/mL; type: functional; design: unit not given here; method in brief: as §1
Mus musculus [8] = assay: […] induction of Thyl+ antigen expression on murine bone marrow cells at the concentration of 3.2 uM(Fraction A).(Control group); type: functional; method in brief: as §3
Mus musculus [9] = assay: […] induction of Thyl+ antigen expression on murine bone marrow cells at the concentration of 3.2 uM(Fraction B).(treated); type: functional; method in brief: as §3
Mus musculus [10] = assay: Percent of Thyl+ positive cells / spleen x 10 e6 in nude mice (in vivo); type: functional; method in brief: as §2
Mus musculus [11] = assay: […] induction of Thyl+ antigen expression on murine bone marrow cells at the concentration of 3.2 uM(Fraction A).(treated); type: functional; method in brief: as §3
Mus musculus [12] = assay: Maximal proliferation induced in the presence of the mitogen-Concanavalin A (stimulated blastogenesis) in mice cells dosed at 5 ug/mL; type: functional; design: unit not given here; method in brief: as §1
Mus musculus [13] = assay: Percent of Thyl+ positive cells, in nude mice (in vivo); type: functional; method in brief: as §2
Mus musculus [14] = organism: Mus musculus; assay: Proliferation induced by the mitogen alone-PWM (control blastogenesis), in Mice cells at a dose of 10 ug/mL; type: functional; design: unit not given here; method in brief: as §1
Mus musculus [15] = assay: […] induction of Thyl+ antigen expression on murine bone marrow cells at the concentration of 7 uM(Fraction B).(Control group); type: functional; method in brief: as §3
Mus musculus [16] = assay: […] induction of Thyl+ antigen expression on murine bone marrow cells at the concentration of 7 uM(Fraction A).(treated)); type: functional; method in brief: as §3
Mus musculus [17] = assay: […] induction of Thyl+ antigen expression on murine bone marrow cells at the concentration of 7 uM(Fraction A).(Control group); type: functional; method in brief: as §3
Mus musculus [18] = assay: […] induction of Thyl+ antigen expression on murine bone marrow cells at the concentration of 7 uM(Fraction B).(treated); type: functional; method in brief: as §3
Mus musculus [19] = organism: Mus musculus; assay: Maximal proliferation induced in the presence of the mitogen-PWM ( stimulated blastogenesis) in Mice cells at a dose of 40 ug/mL; type: functional; design: unit not given here; method in brief: as §1
Mus musculus [20] = organism: Mus musculus; assay: Proliferation induced by the mitogen alone-PHA (control blastogenesis), in Mice cells at a dose of 10 ug/mL; type: functional; method in brief: as §1
Mus musculus [21] = organism: Mus musculus; assay: Maximal proliferation induced by the test compound in the presence of the mitogen-PHA ( stimulated blastogenesis) in Mice cells at a dose of 10 ug/mL; type: functional; method in brief: as §1
Mus musculus [22] = organism: Mus musculus; assay: Proliferation induced by the mitogen alone-PWM (control blastogenesis), in Mice cells at a dose of 40 ug/mL; type: functional; design: unit not given here
Method in brief: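 Splenocytes from female DBA/2 mice aged 6–9 weeks, red cells lysed with cold 0.17 M NH4Cl, cultured at 5 × 10⁶ cells/mL in RPMI 1640 with 5% FCS. Pokeweed mitogen added at a batch-adjusted optimal level, 72 h at 37 °C, 5% CO2. [³H]thymidine pulse for the final 24 h, then scintillation counting. Triplicates; mean ± SD of three cultures.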

Mus musculus [23] = assay: […] induction of Thyl+ antigen expression on murine bone marrow cells at the concentration of 2.9 uM(Fraction A).(treated); type: functional; method in brief: as §3
Mus musculus [24] = assay: […] induction of Thyl+ antigen expression on murine bone marrow cells at the concentration of 2.9 uM(Fraction B).(Control group); type: functional; method in brief: as §3
Mus musculus [25] = assay: […] induction of Thyl+ antigen expression on murine bone marrow cells at the concentration of 2.9 uM(Fraction B).(treated); type: functional; method in brief: as §3
Mus musculus [26] = assay: […] induction of Thyl+ antigen expression on murine bone marrow cells at the concentration of 2.9 uM(Fraction A).(Control group); type: functional; method in brief: as §3
Mus musculus [27] = assay: […] induction of Thyl+ antigen expression on murine bone marrow cells at the concentration of 3 uM(Fraction B).(Control group); type: functional; method in brief: as §3
Mus musculus [28] = assay: […] induction of Thyl+ antigen expression on murine bone marrow cells at the concentration of 3 uM(Fraction A).(treated); type: functional; method in brief: as §3
Mus musculus [29] = assay: […] induction of Thyl+ antigen expression on murine bone marrow cells at the concentration of 3 uM(Fraction B).(treated); type: functional; method in brief: as §3
Mus musculus [30] = assay: […] induction of Thyl+ antigen expression on murine bone marrow cells at the concentration of 3 uM(Fraction A).(Control group); type: functional; method in brief: as §3
Mus musculus [31] = assay: […] induction of Thyl+ antigen expression on murine bone marrow cells at the concentration of 2.7 uM(Fraction A).(treated); type: functional; method in brief: as §3
Mus musculus [32] = assay: […] induction of Thyl+ antigen expression on murine bone marrow cells at the concentration of 2.7 uM(Fraction B).(Control group); type: functional; method in brief: as §3
Mus musculus [33] = assay: […] induction of Thyl+ antigen expression on murine bone marrow cells at the concentration of 2.7 uM(Fraction B).(treated); type: functional; method in brief: as §3
Mus musculus [34] = assay: […] induction of Thyl+ antigen expression on murine bone marrow cells at the concentration of 2.7 uM(Fraction A).(Control group); type: functional; method in brief: as §3
Mus musculus [35] = assay: […] induction of Thyl+ antigen expression on murine bone marrow cells at the concentration of 2.5 uM(Fraction A).(Control group); type: functional; method in brief: as §3
Mus musculus [36] = assay: […] induction of Thyl+ antigen expression on murine bone marrow cells at the concentration of 2.5 uM(Fraction A).(treated); type: functional; method in brief: as §3
Mus musculus [37] = assay: […] induction of Thyl+ antigen expression on murine bone marrow cells at the concentration of 2.5 uM(Fraction B).(Control group); type: functional; method in brief: as §3
Mus musculus [38] = assay: […] induction of Thyl+ antigen expression on murine bone marrow cells at the concentration of 2.5 uM(Fraction B).(treated); type: functional; method in brief: as §3

SMILES	Proliferative response (Mus musculus [1])	Restoration (Mus musculus [2]) [%]	Proliferative response (Mus musculus [3])	Proliferative response (Mus musculus [5])	Restoration (Mus musculus [6]) [%]	Proliferative response (Mus musculus [7])	Thylpositive cells/spleen (Mus musculus [10]) [cells/spleen]	Proliferative response (Mus musculus [12])	Thylpositive cells (Mus musculus [13]) [%]	Proliferative response (Mus musculus [14])	Proliferative response (Mus musculus [19])	Proliferative response (Mus musculus [22])	also measured
CCCCC1CCN(c2ccc(N)cc2C(=O)c2ccc(Cl)cc2)CC1	211.8	0.6	81.7	59.1	3.6	51.3	2.05e+06	289.2	3.5	78.4	–	–	Differentiation (Mus musculus [4]): 5.2%; Differentiation (Mus musculus [8]): 3.8%; Differentiation (Mus musculus [9]): 6.4%; Differentiation (Mus musculus [11]): 4.2%
CC1CCN(c2ccc(N)cc2C(=O)c2ccc(Cl)cc2)CC1	194.5	24.5	–	–	14.3	–	6.65e+06	269.5	6.9	–	101.9	36.5	Differentiation (Mus musculus [15]): 5%; Differentiation (Mus musculus [16]): 11.5%; Differentiation (Mus musculus [17]): 5.6%; Differentiation (Mus musculus [18]): 11.4%; Proliferative response (Mus musculus [20]): 12.8; Proliferative response (Mus musculus [21]): 43.5
CC1CCN(c2ccc(N)cc2C(=O)c2ccc(Cl)cc2)CC1C (stereo not drawn)	48.6	–	–	–	–	–	–	50.2	–	–	75.8	67.3	Differentiation (Mus musculus [23]): 8.8%; Differentiation (Mus musculus [24]): 6.1%; Differentiation (Mus musculus [25]): 3%; Differentiation (Mus musculus [26]): 6.1%
Nc1ccc(N2CCC(c3ccccc3)CC2)c(C(=O)c2ccc(Cl)cc2)c1	263.2	7.4	115.3	54.4	12.5	59.9	3.2e+06	294.1	5.5	95.7	–	–	Differentiation (Mus musculus [27]): 5.2%; Differentiation (Mus musculus [28]): 7%; Differentiation (Mus musculus [29]): 6.4%; Differentiation (Mus musculus [30]): 3.8%
CC1CCCCN1c1ccc(N)cc1C(=O)c1ccc(Cl)cc1 (stereo not drawn)	131.5	–	–	–	–	–	–	295	–	–	58.1	55.8	Differentiation (Mus musculus [31]): 6%; Differentiation (Mus musculus [32]): 5%; Differentiation (Mus musculus [33]): 4.4%; Differentiation (Mus musculus [34]): 5.6%
CCOC(=O)Nc1ccc(N2CCC(C)CC2)c(C(=O)c2ccc(Cl)cc2)c1	8	3.3	–	–	3.2	–	2.5e+06	16.3	3.4	–	–	–	Differentiation (Mus musculus [35]): 6.1%; Differentiation (Mus musculus [36]): 11.6%; Differentiation (Mus musculus [37]): 6.1%; Differentiation (Mus musculus [38]): 5.5%

— ChEMBL document CHEMBL1125686, “(Benzoylphenyl)piperidines: a new class of immunomodulators” (1991)
